{
  "source": "ChEMBL document CHEMBL2086325",
  "about": "“Suppression of autoimmune arthritis by Celastrus-derived Celastrol through modulation of pro-inflammatory chemokines” (Bioorg Med Chem, 2012)",
  "key": {"[1]": {"system": "Rattus norvegicus", "assay": "(§1) Antiarthritic effect in Lewis rat adjuvant-induced arthritis model synovial infiltrating cells restimulated with sonicated Mtb post isolation assessed as reduction in MIP-1alpha production at 200 ug, ip starting from arthritis onset and continued uninterrupted until study end by cytokine multiplex assay", "format": "functional, organism-based", "outline": "(§2)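 Male Lewis rats were immunized s.c. with heat-killed Mtb H37Ra (1.5 mg/rat) in mineral oil. From arthritis onset they received 200 μg/rat i.p. daily (DMSO stock diluted in PBS); controls got 1.2% DMSO in PBS. On d 18, draining lymph node or synovial-infiltrating cells were cultured at 1.5 × 10^6/well in 2% FBS medium ± sonicated Mtb (10 μg/ml) for 24 h. Supernatants were analysed by multiplex.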"}, "[2]": {"organism": "Rattus norvegicus", "assay": "Antiarthritic effect in IL-1beta-stimulatedspleen adherent cells isolated from Lewis rat adjuvant-induced arthritis model assessed as reduction in GRO/KC production pre-incubated with compound for 30 mins before stimulation with IL-1beta for 48 hrs by multiplex assay", "format": "functional, tissue-based", "conditions": "Spleen"}, "[3]": {"organism": "Rattus norvegicus", "assay": "Antiarthritic effect in IL-1beta-stimulatedspleen adherent cells isolated from Lewis rat adjuvant-induced arthritis model assessed as reduction in TNFalpha production pre-incubated with compound for 30 mins before stimulation with IL-1beta for 48 hrs by multiplex assay", "format": "functional, tissue-based", "conditions": "Spleen"}, "[4]": {"system": "Rattus norvegicus", "assay": "Antiarthritic effect in Lewis rat adjuvant-induced arthritis model serum assessed as reduction in RANTES production at 200 ug, ip starting from arthritis onset and continued uninterrupted until study end by cytokine multiplex assay", "format": "functional, organism-based", "outline": "(§3)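 Arthritic Lewis rats (Mtb 1.5 mg s.c. in mineral oil) were given 200 μg/rat i.p. daily from onset until the day before harvest; controls received DMSO/PBS vehicle. On d 18, blood was taken by cardiac puncture after euthanasia and serum stored at −80 °C. Serum pooled from 4 rats was assayed in triplicate by multiplex.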"}, "[5]": {"system": "Rattus norvegicus", "assay": "Antiarthritic effect in Lewis rat adjuvant-induced arthritis model spleen adherent cells restimulated with sonicated Mtb post isolation assessed as reduction in IL-1beta production at 200 ug, ip starting from arthritis onset and continued uninterrupted until study end by cytokine multiplex assay", "format": "functional, organism-based", "outline": "(§4)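 Mtb-immunized male Lewis rats were dosed 200 μg/rat i.p. daily from arthritis onset (vehicle: 1.2% DMSO/PBS). Spleen adherent cells were prepared on d 18, plated at 1.5 × 10^6/well in 2% FBS medium and restimulated with sonicated Mtb (10 μg/ml) for 24 h. Supernatant chemokines and cytokines were measured by Luminex multiplex. Mean ± SD of triplicates from 4–5 rats.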"}, "[6]": {"system": "Rattus norvegicus", "assay": "Increase in CCR1 expression in Lewis rat adjuvant-induced arthritis model spleen adherent cells restimulated with sonicated Mtb post isolation at 200 ug, ip starting from arthritis onset and continued uninterrupted until study end by qPCR relative baseline expression", "format": "functional, organism-based", "outline": "(§5)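 From onset of Mtb-induced arthritis, rats received 200 μg/rat i.p. daily or vehicle. Spleen adherent cells harvested on d 18 (1.5–2.0 × 10^6 cells/well) were cultured in medium or with sonicated Mtb (10 μg/ml) for 24 h. Receptor mRNA was quantified by qPCR after TRIzol RNA isolation and cDNA synthesis, normalized to HGPRT and reported as relative message.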"}, "[7]": {"system": "Rattus norvegicus", "assay": "Antiarthritic effect in Lewis rat adjuvant-induced arthritis model spleen adherent cells restimulated with sonicated Mtb post isolation assessed as reduction in CCR6 expression at 200 ug, ip starting from arthritis onset and continued uninterrupted until study end by qPCR", "format": "functional, organism-based", "outline": "as §5"}, "[8]": {"organism": "Rattus norvegicus", "assay": "Antiarthritic effect in IL-1beta-stimulatedspleen adherent cells isolated from Lewis rat adjuvant-induced arthritis model assessed as reduction in MCP1 production pre-incubated with compound for 30 mins before stimulation with IL-1beta for 48 hrs by multiplex assay", "format": "functional, tissue-based", "conditions": "Spleen"}, "[9]": {"system": "Rattus norvegicus", "assay": "Antiarthritic effect in Lewis rat adjuvant-induced arthritis model serum assessed as reduction in TNFalpha production at 200 ug, ip starting from arthritis onset and continued uninterrupted until study end by cytokine multiplex assay", "format": "functional, organism-based", "outline": "as §3"}, "[10]": {"system": "Rattus norvegicus", "assay": "as §1, with “IL-1beta” for “MIP-1alpha”", "format": "functional, organism-based", "outline": "as §2"}, "[11]": {"organism": "Rattus norvegicus", "assay": "Antiarthritic effect in IL-1beta-stimulatedspleen adherent cells isolated from Lewis rat adjuvant-induced arthritis model assessed as reduction in IL6 production pre-incubated with compound for 30 mins before stimulation with IL-1beta for 48 hrs by multiplex assay", "format": "functional, tissue-based", "conditions": "Spleen"}, "[12]": {"system": "Rattus norvegicus", "assay": "Toxicity in Lewis rat adjuvant-induced arthritis model serum assessed as increase in MCP1 production at 200 ug, ip starting from arthritis onset and continued uninterrupted until study end by cytokine multiplex assay", "format": "organism-based", "conditions": "in vivo", "outline": "as §3"}, "[13]": {"system": "Rattus norvegicus", "assay": "Antiarthritic effect in Lewis rat adjuvant-induced arthritis model synovial infiltrating cells restimulated with sonicated Mtb post isolation assessed as reduction in MCP1 production at 200 ug, ip starting from arthritis onset and continued uninterrupted until study end by cytokine multiplex assay", "format": "functional, organism-based", "outline": "as §2"}, "[14]": {"organism": "Rattus norvegicus", "assay": "Antiarthritic effect in sonicated Mtb-stimulated spleen adherent cells isolated from Lewis rat adjuvant-induced arthritis model assessed as reduction in MCP1 production pre-incubated with compound for 30 mins before stimulation with sonicated-Mtb for 48 hrs by multiplex assay", "format": "functional, tissue-based"}, "[15]": {"system": "Rattus norvegicus", "assay": "Antiarthritic effect in Lewis rat adjuvant-induced arthritis model lymph node cells restimulated with sonicated Mtb post isolation assessed as reduction in MIP-1alpha production at 200 ug, ip starting from arthritis onset and continued uninterrupted until study end by cytokine multiplex assay", "format": "functional, organism-based", "outline": "as §2"}, "[16]": {"system": "Rattus norvegicus", "assay": "Antiarthritic effect in Lewis rat adjuvant-induced arthritis model lymph node cells restimulated with sonicated Mtb post isolation assessed as reduction in GRO/KC production at 200 ug, ip starting from arthritis onset and continued uninterrupted until study end by cytokine multiplex assay", "format": "functional, organism-based", "outline": "as §2"}, "[17]": {"system": "Rattus norvegicus", "assay": "Antiarthritic effect in Lewis rat adjuvant-induced arthritis model lymph node cells restimulated with sonicated Mtb post isolation assessed as reduction in MCP1 production at 200 ug, ip starting from arthritis onset and continued uninterrupted until study end by cytokine multiplex assay", "format": "functional, organism-based", "outline": "as §2"}, "[18]": {"system": "Rattus norvegicus", "assay": "Antiarthritic effect in Lewis rat adjuvant-induced arthritis model lymph node cells restimulated with sonicated Mtb post isolation assessed as reduction in TNFalpha production at 200 ug, ip starting from arthritis onset and continued uninterrupted until study end by cytokine multiplex assay", "format": "functional, organism-based", "outline": "as §2"}, "[19]": {"system": "Rattus norvegicus", "assay": "Antiarthritic effect in Lewis rat adjuvant-induced arthritis model synovial infiltrating cells restimulated with sonicated Mtb post isolation assessed as reduction in IL6 production at 200 ug, ip starting from arthritis onset and continued uninterrupted until study end by cytokine multiplex assay", "format": "functional, organism-based", "outline": "as §2"}, "[20]": {"system": "Rattus norvegicus", "assay": "Antiarthritic effect in Lewis rat adjuvant-induced arthritis model spleen adherent cells restimulated with sonicated Mtb post isolation assessed as reduction in GRO/KC production at 200 ug, ip starting from arthritis onset and continued uninterrupted until study end by cytokine multiplex assay", "format": "functional, organism-based", "outline": "as §4"}, "[21]": {"organism": "Rattus norvegicus", "assay": "Antiarthritic effect in sonicated Mtb-stimulated spleen adherent cells isolated from Lewis rat adjuvant-induced arthritis model assessed as reduction in IL6 production pre-incubated with compound for 30 mins before stimulation with sonicated-Mtb for 48 hrs by multiplex assay", "format": "functional, tissue-based"}, "[22]": {"system": "Rattus norvegicus", "assay": "Antiarthritic effect in Lewis rat adjuvant-induced arthritis model spleen adherent cells restimulated with sonicated Mtb post isolation assessed as reduction in TNFalpha production at 200 ug, ip starting from arthritis onset and continued uninterrupted until study end by cytokine multiplex assay", "format": "functional, organism-based", "outline": "as §4"}, "[23]": {"system": "Rattus norvegicus", "assay": "Antiarthritic effect in Lewis rat adjuvant-induced arthritis model spleen adherent cells restimulated with sonicated Mtb post isolation assessed as reduction in CCR2 expression at 200 ug, ip starting from arthritis onset and continued uninterrupted until study end by qPCR", "format": "functional, organism-based", "outline": "as §5"}},
  "note": "Calls of active or inactive are those of the source. The calls are words filed in the database; no cut-off is given here.",
  "data": [
    {"compound": "CC1=C(O)C(=O)C=C2C1=CC=C1[C@@]2(C)CC[C@@]2(C)[C@@H]3C[C@](C)(C(=O)O)CC[C@]3(C)CC[C@]12C", "note": "[CELASTROL]", "values": [
      {"measurement": "Activity", "setting": "[1]", "value": "inactive"},
      {"measurement": "Activity", "setting": "[2]", "value": "Dose-dependent effect"},
      {"measurement": "Activity", "setting": "[3]", "value": "Dose-dependent effect"},
      {"measurement": "Activity", "setting": "[4]", "value": "Active"},
      {"measurement": "Activity", "setting": "[5]", "value": "Active"},
      {"measurement": "Activity", "setting": "[6]", "value": "Active"},
      {"measurement": "Activity", "setting": "[7]", "value": "Active"},
      {"measurement": "Activity", "setting": "[8]", "value": "Dose-dependent effect"},
      {"measurement": "Activity", "setting": "[9]", "value": "Active"},
      {"measurement": "Activity", "setting": "[10]", "value": "inactive"},
      {"measurement": "Activity", "setting": "[11]", "value": "Dose-dependent effect"},
      {"measurement": "Activity", "setting": "[12]", "value": "Toxic"},
      {"measurement": "Activity", "setting": "[13]", "value": "inactive"},
      {"measurement": "Activity", "setting": "[14]", "value": "Dose-dependent effect"},
      {"measurement": "Activity", "setting": "[15]", "value": "inactive"},
      {"measurement": "Activity", "setting": "[16]", "value": "inactive"},
      {"measurement": "Activity", "setting": "[17]", "value": "inactive"},
      {"measurement": "Activity", "setting": "[18]", "value": "inactive"},
      {"measurement": "Activity", "setting": "[19]", "value": "inactive"},
      {"measurement": "Activity", "setting": "[20]", "value": "Active"},
      {"measurement": "Activity", "setting": "[21]", "value": "Dose-dependent effect"},
      {"measurement": "Activity", "setting": "[22]", "value": "Active"},
      {"measurement": "Activity", "setting": "[23]", "value": "Active"}
    ]}
  ]
}
